According to PMC3419596 (Cell stem cell, 2012):
Entries after “also recorded” stand apart in the source; their conditions may differ. Like-named read-outs stand apart in the source and are kept apart here.

How the values were obtained:
T-GFP mESCs = assay: Mesoderm inhibition assay, T-GFP mESC flow cytometry; type: cell-based, mouse; settings: added at day 1 of differentiation
Myh6-GFP mESC = assay: mESC cardiogenesis assay, Myh6-GFP reporter; type: cell-based, mouse
TGFBR2 [1] = assay: TGFBR2 protein levels by Western blot; type: cell-based, human; settings: overexpressed in HEK293T, 24h, 5μM
TGFBR2 [2] = target: TGFBR2 (Homo sapiens, UniProt P37173); assay: TGFBR2 protein levels by Western blot; type: cell-based; settings: HEK293T, DLD1 and A549 cells, 5μM
TGFBR2 (Homo sapiens, UniProt P37173), sequence (P37173 23-567): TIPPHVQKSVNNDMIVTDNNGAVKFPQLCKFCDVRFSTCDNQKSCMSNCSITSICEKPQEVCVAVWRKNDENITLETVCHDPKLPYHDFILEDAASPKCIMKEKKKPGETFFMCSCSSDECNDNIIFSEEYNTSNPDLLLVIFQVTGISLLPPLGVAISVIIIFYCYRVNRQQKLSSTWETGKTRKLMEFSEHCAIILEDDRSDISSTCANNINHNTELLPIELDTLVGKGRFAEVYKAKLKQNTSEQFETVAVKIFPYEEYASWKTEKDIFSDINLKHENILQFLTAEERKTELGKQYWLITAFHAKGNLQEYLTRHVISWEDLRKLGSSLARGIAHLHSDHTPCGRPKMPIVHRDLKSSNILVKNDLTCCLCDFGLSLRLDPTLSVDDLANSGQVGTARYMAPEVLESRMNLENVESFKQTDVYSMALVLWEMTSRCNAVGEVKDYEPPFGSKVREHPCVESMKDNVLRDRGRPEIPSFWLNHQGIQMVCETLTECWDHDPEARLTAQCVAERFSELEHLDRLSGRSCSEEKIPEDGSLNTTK

[3] = target: type II (TGFBR2) TGFβ receptor (Homo sapiens, UniProt P37173); assay: TGFBR2 kinase activity; type: biochemical
type II (TGFBR2) TGFβ receptor, sequence (P37173 23-567, species assumed): as the sequence (P37173 23-567) above

TGFBR1 = TGFBR1 protein levels by Western blot, overexpressed in HEK293T; type: cell-based, human; settings: 24h, 5μM
[4] = tested on: Cripto−/− mESC, TGFβ2-induced mesoderm; assay: T gene expression in Cripto−/− mESC, mesoderm induced by TGFβ2; type: cell-based, mouse
How it was run: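 Cripto−/− mESC were moved to serum-free conditions as embryoid bodies. At day 2 of EB formation they received 15 ng/ml TGFβ2 together with test compound. T expression was measured by RT-qPCR. Comparisons were made against a no-TGFβ2 control and against TGFβ2 alone. Mean ± SEM of ≥3 biological replicates; Student's t-test.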

Wnt signaling = Wnt signaling inhibition; type: cell-based
[5] = tested on: Activin A signaling (Lefty1 target gene); assay: Lefty1 mRNA in Cripto−/− mESC, Activin A-induced; type: cell-based, mouse; settings: 5μM, Cripto−/− mESCs
How it was run: (§1)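 Cripto−/− mESCs are moved to serum-free conditions. At day 2 of embryoid body formation they receive 15 ng/ml Activin A or 15 ng/ml TGFβ2 together with test compound. Lefty1 mRNA is measured by RT-qPCR (SYBR Green) on cDNA from total RNA. The TGFβ2 arm is also run as a time course, with a serum-free-medium-alone control. Data are mean ± SEM of ≥3 biological replicates; Student's t-test.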

[6] = tested on: other tyrosine kinase receptors; assay: Levels of other tyrosine kinase receptors; type: cell-based
[7] = tested on: TGFβ2 signaling (Lefty1 target gene); assay: Lefty1 mRNA in Cripto−/− mESC, TGFβ2-induced; type: cell-based, mouse; settings: Cripto−/− mESCs
How it was run: as §1

BMP signaling = BMP signaling inhibition; type: cell-based
calcium channel = assay: Calcium inhibition as mechanism of ITD-1 activities
HA-TGFBR2-mCherry = assay: Flow cytometry receptor degradation assay with HA-TGFBR2-mCherry in HEK293T; type: cell-based, human
TGFBR2 [8] = assay: TGFBR2 internalization; type: cell-based; settings: HA-TGFBR2-mCherry, presence of TGFβ2 ligand
Activin A signaling = assay: SBE4-Luc; type: cell-based, human; settings: HEK293T, Activin A 15ng/ml
How it was run: (§2)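 HEK293T cells grown in high-glucose DMEM with 1% FBS are co-transfected with SBE4-firefly luciferase and CMV-Renilla luciferase. After 12 h adhesion they are stimulated with Activin A or TGFβ2 (15 ng/ml each), with inhibitor added at the same time. Luminescence is read by dual-luciferase assay. IC50 comes from a log(inhibitor) vs normalized response fit, with toxic doses excluded; Emax is given as % inhibition. Data are mean ± SEM.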

[9] = target: type I (TGFBR1) TGFβ receptor (Homo sapiens, UniProt P36897); assay: TGFBR1 kinase activity; type: biochemical
type I (TGFBR1) TGFβ receptor, sequence (P36897 34-503, species assumed): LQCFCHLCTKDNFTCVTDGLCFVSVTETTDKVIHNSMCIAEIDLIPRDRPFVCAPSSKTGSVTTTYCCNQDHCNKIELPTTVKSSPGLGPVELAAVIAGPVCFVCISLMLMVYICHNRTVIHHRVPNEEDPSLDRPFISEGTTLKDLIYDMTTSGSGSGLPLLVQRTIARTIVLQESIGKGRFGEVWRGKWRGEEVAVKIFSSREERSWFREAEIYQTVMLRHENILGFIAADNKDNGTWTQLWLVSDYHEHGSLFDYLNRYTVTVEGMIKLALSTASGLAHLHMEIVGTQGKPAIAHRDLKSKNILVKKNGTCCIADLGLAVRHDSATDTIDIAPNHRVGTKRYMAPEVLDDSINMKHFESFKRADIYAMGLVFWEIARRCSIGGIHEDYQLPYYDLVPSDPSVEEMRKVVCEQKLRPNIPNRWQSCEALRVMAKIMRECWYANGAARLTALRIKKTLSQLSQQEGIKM

H9 hESC = assay: hESC; type: cell-based, human
[10] = tested on: SMAD2/3 phosphorylation induced by Activin A; assay: p-SMAD2/3 Western blot in HEK293T cells, Activin A stimulation; type: cell-based, human
How it was run: (§3)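 HEK293T cells are treated with test compound and stimulated with Activin A or TGFβ. Cells are washed in cold PBS, lifted with enzyme-free buffer and lysed in ice-cold RIPA with protease and phosphatase inhibitors. Lysates are run on 10% SDS-Tris-glycine gels, blotted to PVDF and blocked and probed in 5% skim milk/TBST; detection by ECL or infrared imaging. p-SMAD2/3 is normalized to GAPD and total SMAD2/3 and reported as % inhibition.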

[11] = tested on: SMAD2/3 phosphorylation induced by TGFβ2; assay: p-SMAD2/3 Western blot in HEK293T cells, TGFβ2 stimulation; type: cell-based, human
How it was run: as §3

[12] = tested on: Cripto−/− mESC, Activin A-induced mesoderm; assay: T gene expression in Cripto−/− mESC, mesoderm induced by Activin A; type: cell-based, mouse
How it was run: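 Mesoderm assay in Cripto−/− mESCs under serum-free conditions. At day 2 of embryoid body formation, cells are given 15 ng/ml Activin A plus test compound. T (Brachyury) mRNA is quantified by RT-qPCR (SYBR Green) on cDNA from total RNA and compared with no-Activin and Activin-alone controls. Data are mean ± SEM of ≥3 biological replicates; Student's t-test.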

TGFβ2 signaling = assay: SBE4-Luc; type: cell-based, human; settings: for IC50: read-out: IC50 TGFβ2 signaling inhibition (SBE4-Luc)
How it was run: as §2

mESC = assay: RT-qPCR of germ layer and lineage markers in mESC; type: cell-based, mouse
HEK293T cells = assay: Toxicity control for inhibitory activity; type: cell-based, human
How it was run: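 Toxicity in the reporter assays is judged from Renilla luciferase levels, Alamar Blue viability or microscopy. Doses judged toxic are removed before IC50/EC50 curve fitting.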

[13] = added day 3-5 of differentiation
[14] = given at day 1 of differentiation

c1cc(-c2cnn3cc(-c4ccc(OCCN5CCCCC5)cc4)cnc23)ccn1 [Dorsomorphin]
mesoderm induction (T-GFP+ cells) (T-GFP mESCs): did not affect mesoderm

CCOC(=O)C1=C(C)NC2=C(C(=O)CC(C)(C)C2)C1c1ccc(-c2ccccc2)cc1 (stereo not drawn) [ITD-1(+)]
cardiogenesis (Myh6-GFP) (Myh6-GFP mESC; [13]): drove cardiomyogenesis

CCOC(=O)C1=C(C)NC2=C(C(=O)CC(C)(C)C2)C1c1ccc(-c2ccccc2)cc1 (stereo not drawn) [ITD-1]
mesoderm induction (T-GFP+ cells) (T-GFP mESCs): diminished the number of mesoderm cells | TGFBR2 protein levels (TGFBR2 [1]): strongly downregulated TGFBR2 protein levels | endogenous TGFBR2 levels (TGFBR2 [2]): decreased endogenous TGFBR2 levels | TGFBR2 kinase activity [3]: did not block the kinase activity | cardiogenesis (Myh6-GFP) (Myh6-GFP mESC; added day 1-3 of differentiation, before mesoderm induction): completely abolished cardiogenesis | cardiogenesis (Myh6-GFP) (Myh6-GFP mESC; [13]): drove cardiomyogenesis; also recorded: optimally promoted cardiogenesis and beating cell clusters | TGFBR1 protein levels (TGFBR1): did not affect TGFBR1 | mesoderm induced by TGFβ (T gene expression) [4]: selectively blocked mesoderm induced by TGFβ | Wnt signaling inhibition (Wnt signaling): did not inhibit Wnt signaling; also recorded: not inhibited | induction of Lefty1 in response to Activin A [5]: not to Activin A | effect on other tyrosine kinase receptors [6]: did not affect other tyrosine kinase receptors | induction of Lefty1 in response to TGFβ2 ([7]; 5μM): effectively blocked induction | additional time needed to inhibit Lefty1 expression compared to SB-431542 ([7]; TGFβ2 treatment): ~ 3 h | BMP signaling inhibition (BMP signaling): not inhibited | role of calcium inhibition in ITD-1 activities (calcium channel): no evidence was found for a role through calcium inhibition | Emax, maximal depletion of HA-TGFBR2 (HA-TGFBR2-mCherry; cell surface receptor): ~ 80% | time needed to reduce TGFBR2 levels (HA-TGFBR2-mCherry; time course, flow cytometry): At least 6 h | time of maximum reduction of TGFBR2 levels (HA-TGFBR2-mCherry; time course, flow cytometry): ≤ 24 h | Emax, maximal depletion of TGFBR2-mCherry (HA-TGFBR2-mCherry; total receptor): ~ 50% | immediate internalization of TGFBR2 (TGFBR2 [8]): did not block immediate internalization of TGFBR2 | Activin A signal inhibition (SBE4-Luc) (Activin A signaling): weak and partial inhibitor | TGFBR1 kinase activity [9]: did not block the kinase activity | enhancement of TNNT2+ cardiomyocyte yield (H9 hESC; added day 1-5, analysed day 6): ~ 30% | resulting cardiomyocytes (TNNT2+) (H9 hESC; added day 1-5, analysed day 6): ~ 60% | phosphorylation of SMAD2/3 in response to Activin A [10]: only minimally | phosphorylation of SMAD2/3 induced by TGFβ2 [11]: potently blocked phosphorylation | mesoderm induced by Activin A (T gene expression) [12]: not by Activin A | efficacy of TGFβ2 signaling inhibition (Emax, % inhibition) (TGFβ2 signaling; HEK293T, SBE4-Luc): 92% | IC50 (TGFβ2 signaling; HEK293T, TGFβ2 15ng/ml): 850 nM | germ layer markers at day 5 (RT-qPCR) (mESC; [14]): induced ectoderm at the expense of mesoderm | lineage markers at day 10 (RT-qPCR) (mESC; [14]): markers for mesoderm tissues such as heart, endothelium, smooth muscle and blood were all downregulated, while neural markers were upregulated | marker expression at day 5 (RT-qPCR) (mESC; mESC treated day 3-5): only the cardiac progenitor specific markers Kdr and Mesp1 were increased | marker expression at day 10 (RT-qPCR) (mESC; mESC treated day 3-5): only cardiac-specific markers were increased | toxicity as cause of inhibitory activity (HEK293T cells): Toxicity was not responsible

c1ccc(-c2[nH]ncc2-c2ccnc3ccccc23)nc1 [LY-364947, reference compound]
mesoderm induction (T-GFP+ cells) (T-GFP mESCs): diminished the number of mesoderm cells | cardiogenesis (Myh6-GFP) (Myh6-GFP mESC; [13]): drove cardiomyogenesis

NC(=O)c1ccc(-c2nc(-c3ccc4c(c3)OCO4)c(-c3ccccn3)[nH]2)cc1 [SB-431542, reference compound]
mesoderm induction (T-GFP+ cells) (T-GFP mESCs): diminished the number of mesoderm cells | cardiogenesis (Myh6-GFP) (Myh6-GFP mESC; [13]): drove cardiomyogenesis | immediate internalization of TGFBR2 (TGFBR2 [8]): abolished internalization | cardiogenesis in hESC (H9 hESC; mesoderm patterning stage, data not shown): completely blocked cardiogenesis | IC50 (TGFβ2 signaling; Homo sapiens, HEK-293T): 70 nM

IWP
mesoderm induction (T-GFP+ cells) (T-GFP mESCs): diminished the number of mesoderm cells

B1: TGFβ2: TGFβ family member ligand added to ESC cultures (protein, UniProt P61812 303-414, looked up)
Transforming growth factor …: ALDAAYCFRNVQDNCCLRPLYIDFKRDLGWKWIHEPKGYNANFCAGACPYLWSSDTQHSRVLSLYNTINPEASASPCCVSQDLEPLTILYYIGKTPKIEQLSNMIVKSCKCS
cardiogenesis (Myh6-GFP) (Myh6-GFP mESC; [13]): inhibited cardiogenesis
